# Source: ChEMBL document CHEMBL1833937, “Structure-based design of pseudopeptidic inhibitors for SIRT1 and SIRT2” (J Med Chem, 2011)
# Calls of active or inactive are those of the source. The calls are words filed in the database; no cut-off is given here. Where a SMILES comes first, the peptide text is derived from it. [ ]: non-standard residue; d: D form. Lys(Thioacetyl) = CC(=S)NCCCC[C@H](N)C(=O)O
# How the values were obtained:
# [1] = molecular target: T1, NAD-dependent protein deacetylase sirtuin-1 (Homo sapiens) (UniProt Q96EB6); assay: Inhibition of recombinant GST-tagged SIRT1 at 200 uM after 1 hr by Fluor de Lys-based fluorescence assay
# T1 sequence (whole entry): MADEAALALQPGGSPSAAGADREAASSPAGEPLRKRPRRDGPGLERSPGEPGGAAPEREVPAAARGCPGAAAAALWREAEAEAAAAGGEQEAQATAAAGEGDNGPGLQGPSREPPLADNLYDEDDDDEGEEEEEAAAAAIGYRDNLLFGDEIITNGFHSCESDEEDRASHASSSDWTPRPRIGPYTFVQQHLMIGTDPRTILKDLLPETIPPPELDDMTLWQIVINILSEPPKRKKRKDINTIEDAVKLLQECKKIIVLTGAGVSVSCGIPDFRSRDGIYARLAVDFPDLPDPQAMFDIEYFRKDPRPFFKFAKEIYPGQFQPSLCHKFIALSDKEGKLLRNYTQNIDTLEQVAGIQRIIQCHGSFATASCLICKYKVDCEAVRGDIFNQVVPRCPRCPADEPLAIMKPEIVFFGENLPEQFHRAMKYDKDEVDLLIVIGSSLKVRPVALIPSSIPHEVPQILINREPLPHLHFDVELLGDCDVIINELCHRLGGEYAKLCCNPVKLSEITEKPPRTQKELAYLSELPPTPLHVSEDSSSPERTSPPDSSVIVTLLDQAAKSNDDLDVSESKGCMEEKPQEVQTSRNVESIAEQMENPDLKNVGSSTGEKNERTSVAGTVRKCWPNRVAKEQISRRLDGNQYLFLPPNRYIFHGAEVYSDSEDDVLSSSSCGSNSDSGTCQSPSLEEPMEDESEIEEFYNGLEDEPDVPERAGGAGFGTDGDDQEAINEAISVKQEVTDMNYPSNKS
# Summary of the method: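 Single-point Fluor de Lys test at 200 μM: GST-SIRT1 (40 μM KI177 substrate) or GST-SIRT2 (138 μM KI179 substrate), 500 μM NAD+, BSA-supplemented buffer, 5 min rt preincubation, enzyme-started 1 h at 37 °C. Developer with 2 mM nicotinamide 45 min 37 °C; fluorescence ex 355/em 460 nm. Percent inhibition ± standard deviation.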
# [2] = molecular target: T2, NAD-dependent protein deacetylase sirtuin-1 (Homo sapiens, UniProt Q96EB6); assay: Inhibition of recombinant GST-tagged SIRT1 after 1 hr by Fluor de Lys-based fluorescence assay
# T2 sequence (Q96EB6 whole entry): T1 sequence (whole entry)
# Summary of the method: (§1)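 Fluor de Lys deacetylation: GST-SIRT1 with KI177 substrate at 40 μM or GST-SIRT2 with KI179 substrate at 138 μM (70% of Km; Km 58 and 198 μM), 500 μM NAD+, assay buffer with 1 mg/mL BSA, DMSO 2.5 μL per 50 μL. Substrate, NAD+ and compound preincubated 5 min rt; enzyme starts reaction, 1 h 37 °C. Developer plus 2 mM nicotinamide, 45 min 37 °C; ex 355/em 460 nm. IC50 from 9-point dose-response (0.0001–2000 μM), at least three repeats.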
# [3] = molecular target: T3, NAD-dependent protein deacetylase sirtuin-2 (Homo sapiens, UniProt Q8IXJ6); assay: Inhibition of recombinant GST-tagged SIRT2 after 1 hr by Fluor de Lys-based fluorescence assay; summary of the method: as §1
# T3 sequence (Q8IXJ6 whole entry): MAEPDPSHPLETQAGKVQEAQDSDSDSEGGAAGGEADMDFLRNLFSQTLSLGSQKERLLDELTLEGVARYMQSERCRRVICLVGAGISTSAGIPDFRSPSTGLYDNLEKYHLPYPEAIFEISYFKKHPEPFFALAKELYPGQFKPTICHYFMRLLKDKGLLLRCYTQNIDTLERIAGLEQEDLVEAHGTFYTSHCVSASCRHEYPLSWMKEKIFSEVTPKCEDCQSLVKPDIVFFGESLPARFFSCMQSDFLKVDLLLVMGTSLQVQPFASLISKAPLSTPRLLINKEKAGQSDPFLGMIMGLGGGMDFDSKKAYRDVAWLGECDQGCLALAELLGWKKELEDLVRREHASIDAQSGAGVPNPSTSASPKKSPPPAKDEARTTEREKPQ
# [4] = molecular target: Histone deacetylase (Homo sapiens) (UniProt Q13547+O15379+Q9UBN7+Q92769+Q9UQL6+Q8WUI4+Q9BY41+Q96DB2+P56524+Q9UKV0+Q969S8); assay: Inhibition of HDAC in human HeLa nuclear extract at 200 uM after 1 hr by Fluor de Lys-based fluorescence assay; type: protein assay
# Summary of the method: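 HeLa nuclear extract as HDAC source, 50 μM acetylated Fluor de Lys HDAC substrate, compounds 200 μM in HDAC assay buffer; substrate addition starts reaction, 1 h at 37 °C. Developer plus […], 15 min at 25 °C; fluorescence ex 355/em 460 nm. Run twice; means and standard deviations.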
# [5] = molecular target: T1, NAD-dependent protein deacetylase sirtuin-1 (Homo sapiens); assay: Inhibition of human SIRT1 in SH-SY5Y cells assessed as increase in p53 acetylation level at 10 uM after 5 hrs by Western blot analysis in presence of etoposide-induced DNA damage; type: cell-based
# Summary of the method: (§2)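 Cells seeded at 10^5 per well and treated 24 h later with compound plus etoposide together for 5 h. Lysates (M-PER) cleared 16000g 20 min, equal protein on 4–12% SDS-PAGE, blotted to nitrocellulose, probed with rabbit monoclonal anti-acetyl-p53 (K382), actin as loading control, HRP secondary and chemiluminescence.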
# [6] = molecular target: T1, NAD-dependent protein deacetylase sirtuin-1 (Homo sapiens); assay: Inhibition of human SIRT1 in SH-SY5Y cells assessed as increase in p53 acetylation level at 100 uM after 5 hrs by Western blot analysis in presence of etoposide-induced DNA damage; type: cell-based; summary of the method: as §2
# SH-SY5Y [7] = assay: Cytotoxicity against human SH-SY5Y cells at 10 uM by LDH assay; type: functional, cell-based
# Summary of the method: (§3)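 After plating at 10^5 cells/well and 24 h attachment, cells exposed 5 h to compound together with etoposide; cytotoxicity read as lactate dehydrogenase released into culture medium by a commercial LDH kit.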
# SH-SY5Y [8] = assay: Cytotoxicity against human SH-SY5Y cells at 100 uM by LDH assay; type: functional, cell-based; summary of the method: as §3
# [9] = molecular target: T1, NAD-dependent protein deacetylase sirtuin-1 (Homo sapiens); assay: Inhibition of human SIRT1 in human astrocytes assessed as increase in p53 acetylation level at 10 uM after 5 hrs by Western blot analysis in presence of etoposide-induced DNA damage; type: cell-based; summary of the method: as §2
# [10] = molecular target: T1, NAD-dependent protein deacetylase sirtuin-1 (Homo sapiens); assay: Inhibition of human SIRT1 in ARPE19 cells assessed as increase in p53 acetylation level at 10 uM after 5 hrs by Western blot analysis in presence of etoposide-induced DNA damage; type: cell-based; summary of the method: as §2
# [11] = Cytotoxicity against human astrocytes at 10 uM by LDH assay; type: cell-based; details: astrocyte; summary of the method: as §3
# [12] = Cytotoxicity against human ARPE19 cells at 10 uM by LDH assay; type: cell-based; details: arpe-19, 10 µM; summary of the method: as §3
IC50 [2] [µM],IC50 [3] [µM],inhibition [4] [%],Structure (SMILES),other results
0.4,2.9,,CNC(=O)[C@H](C)NC(=O)[C@H](CCCCNC(C)=S)NC(=O)[C@H](C)NC(C)=O,
9.9,15,2.5,CC(=S)NCCCC[C@H](NC(=O)OCc1ccccc1)C(=O)Nc1ccccc1,
51,862,,COC(=O)[C@H](C)NC(=O)[C@H](CCCCNC(C)=S)NC(C)=O,
7.4,16,1.4,CC(=S)NCCCC[C@H](NC(=O)OCc1ccccc1)C(=O)Nc1ccccc1F,
0.66,36,,CC(=S)NCCCC[C@H](NC(=O)[C@H](C)N)C(=O)N[C@@H](C)C(=O)O,
23,,75.4,CC(=S)NCCCC[C@H](NC(=O)OCc1ccccc1)C(=O)NC1CCCCC1,
0.37,31,,CC(=O)N1CCC[C@H]1C(=O)N[C@@H](CCCCNC(C)=S)C(=O)N[C@@H](C)C(=O)O,
1,13,,COC(=O)[C@H](C)NC(=O)[C@H](CCCCNC(C)=S)NC(=O)[C@H](C)NC(C)=O,
1.3,27,16.3,CC(=S)NCCCC[C@H](NC(=O)CCc1ccccc1F)C(=O)N[C@@H](C)C(=O)O,

# Further lines, the compound ahead of its results:
Structure (SMILES),IC50 [2] [µM],IC50 [3] [µM],inhibition [4] [%],other results
CC(=S)NCCCC[C@H](N)C(=O)N[C@@H](C)C(=O)O,,,,inhibition [1]: 46.9%
CC(=S)NCCCC[C@H](NC(=O)CCc1ccccc1O)C(=O)N[C@@H](C)C(=O)O,1,53,5.6,
CC(=S)NCCCC[C@H](NC(=O)[C@H](N)Cc1ccccc1)C(=O)N[C@@H](C)C(=O)O,18,,7.6,
CC(=S)NCCCC[C@H](NC(=O)[C@@H]1CCCN(C(=O)OC(C)(C)C)C1)C(=O)N[C@@H](C)C(=O)O,0.97,13,23.7,Activity [5]: Active; Activity [6]: Active; Activity (SH-SY5Y [7]): inactive; Activity (SH-SY5Y [8]): inactive
CC(=S)NCCCC[C@H](NC(=O)OCc1ccccc1)C(=O)Nc1ccccc1O,5.1,7.4,1.9,
CC(=S)NCCCC[C@H](NC(=O)OCc1ccccc1)C(=O)N[C@@H](C)C(=O)O,1.3,17,3.9,Activity [5]: Active; Activity (SH-SY5Y [7]): inactive
CC(=S)NCCCC[C@H](NC(=O)CCc1ccccc1)C(=O)N[C@@H](C)C(=O)O,0.99,56,8.5,
CSCC[C@H](NC(=O)[C@H](CC(C)C)NC(=O)[C@H](CCCCNC(C)=S)NC(=O)[C@H](CCCCN)NC(=O)[C@@H](N)Cc1cnc[nH]1)C(=O)O (H-HK[Lys(Thioacetyl)]LM-OH),0.31,6.3,,
CC(=S)NCCCC[C@H](NC(=O)OCc1ccccc1)C(=O)NCC(=O)c1ccccc1,1.6,4.3,5.1,Activity [9]: Active; Activity [10]: Active; Activity [5]: Active; Activity [11]: Non-toxic; Activity [12]: Non-toxic; Activity (SH-SY5Y [7]): inactive
CC(=S)NCCCC[C@H](NC(=O)[C@H](C)NC(=O)OC(C)(C)C)C(=O)N[C@@H](C)C(=O)O,0.77,6.5,10.1,
